The text below walks through data of ChEMBL document CHEMBL1136653, “Discovery of a potent and selective agonist of the prostaglandin EP4 receptor” (Bioorg Med Chem Lett, 2003).

Type in all cases: cell-based
Assay [1] concerns the target Prostaglandin F2-alpha receptor (Homo sapiens, UniProt P43088). The assay is described as follows: Binding affinity towards FP receptor expressed in HEK293 ebna cells recombinantly expressing the corresponding human prostanoid cDNAs. The method, boiled down: (§1)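 Competition binding used membrane preparations, not intact cells, from HEK293ebna cells expressing each recombinant human prostanoid receptor cDNA.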

In assay [2] the target is T1, Prostaglandin E2 receptor EP3 subtype (Homo sapiens, UniProt P43115).
T1 sequence (P43115 whole entry): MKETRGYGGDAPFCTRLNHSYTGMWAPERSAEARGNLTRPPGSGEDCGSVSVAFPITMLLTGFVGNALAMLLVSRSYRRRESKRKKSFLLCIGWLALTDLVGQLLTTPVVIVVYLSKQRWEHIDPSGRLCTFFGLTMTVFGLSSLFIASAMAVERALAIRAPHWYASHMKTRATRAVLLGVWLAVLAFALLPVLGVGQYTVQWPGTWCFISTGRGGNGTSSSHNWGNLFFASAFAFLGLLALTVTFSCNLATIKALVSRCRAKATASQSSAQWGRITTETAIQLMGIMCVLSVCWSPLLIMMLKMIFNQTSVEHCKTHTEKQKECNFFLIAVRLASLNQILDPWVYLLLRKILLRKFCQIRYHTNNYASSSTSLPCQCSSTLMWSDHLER
The assay is described as follows: Binding affinity towards EP3 receptor expressed in HEK293 ebna cells recombinantly expressing the corresponding human prostanoid cDNAs. The method, boiled down:
as §1

For assay [3], the target named is T2, Prostaglandin D2 receptor (Homo sapiens, UniProt Q13258).
T2 sequence (Q13258 whole entry): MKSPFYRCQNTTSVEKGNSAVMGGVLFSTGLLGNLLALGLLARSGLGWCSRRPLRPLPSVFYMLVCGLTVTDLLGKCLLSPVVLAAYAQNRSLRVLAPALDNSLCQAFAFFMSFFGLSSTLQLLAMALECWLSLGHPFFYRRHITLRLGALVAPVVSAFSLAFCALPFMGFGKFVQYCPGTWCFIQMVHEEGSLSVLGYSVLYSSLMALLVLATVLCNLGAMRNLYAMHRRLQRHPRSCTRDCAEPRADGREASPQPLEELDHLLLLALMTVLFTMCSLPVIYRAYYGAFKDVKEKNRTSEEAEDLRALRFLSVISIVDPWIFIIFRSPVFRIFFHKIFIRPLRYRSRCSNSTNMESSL
The assay is described as follows: Binding affinity towards DP receptor expressed in HEK293 ebna cells recombinantly expressing the corresponding human prostanoid cDNAs. The gist of the method:
as §1

The target of assay [4] is Prostaglandin E2 receptor EP2 subtype (Homo sapiens, UniProt P43116). Briefly: Binding affinity towards EP2 receptor expressed in HEK293 ebna cells recombinantly expressing the corresponding human prostanoid cDNAs. The method, boiled down: as §1
Chain of Prostaglandin E2 receptor EP2 subtype (P43116 whole entry): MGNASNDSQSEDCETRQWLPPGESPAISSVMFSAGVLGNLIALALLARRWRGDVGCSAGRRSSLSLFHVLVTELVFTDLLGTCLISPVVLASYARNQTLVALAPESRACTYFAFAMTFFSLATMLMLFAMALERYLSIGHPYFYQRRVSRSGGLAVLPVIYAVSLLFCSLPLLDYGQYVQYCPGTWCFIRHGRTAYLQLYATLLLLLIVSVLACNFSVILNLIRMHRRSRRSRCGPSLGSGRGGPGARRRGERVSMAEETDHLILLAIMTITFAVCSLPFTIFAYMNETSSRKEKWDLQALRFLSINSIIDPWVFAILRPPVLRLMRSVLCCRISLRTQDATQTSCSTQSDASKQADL
Assay [5] has as its target T3, Prostaglandin E2 receptor EP1 subtype (Homo sapiens, UniProt P34995).
T3 sequence (P34995 whole entry): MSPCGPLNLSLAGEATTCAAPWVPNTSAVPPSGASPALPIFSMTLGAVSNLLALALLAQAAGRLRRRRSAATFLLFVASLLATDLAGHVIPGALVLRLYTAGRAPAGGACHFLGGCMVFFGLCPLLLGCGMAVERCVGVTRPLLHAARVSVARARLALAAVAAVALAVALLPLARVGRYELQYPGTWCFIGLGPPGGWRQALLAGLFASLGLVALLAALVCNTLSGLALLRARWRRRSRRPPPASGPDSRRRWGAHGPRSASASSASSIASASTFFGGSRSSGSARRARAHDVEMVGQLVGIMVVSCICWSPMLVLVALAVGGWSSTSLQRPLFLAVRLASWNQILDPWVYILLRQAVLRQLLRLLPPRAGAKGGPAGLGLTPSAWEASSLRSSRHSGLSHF
Briefly: Binding affinity towards EP1 receptor expressed in HEK293 ebna cells recombinantly expressing the corresponding human prostanoid cDNAs. The gist of the method:
as §1

For another assay, the target named is T4, Thromboxane A2 receptor (Homo sapiens, UniProt P21731).
T4 sequence (P21731 whole entry): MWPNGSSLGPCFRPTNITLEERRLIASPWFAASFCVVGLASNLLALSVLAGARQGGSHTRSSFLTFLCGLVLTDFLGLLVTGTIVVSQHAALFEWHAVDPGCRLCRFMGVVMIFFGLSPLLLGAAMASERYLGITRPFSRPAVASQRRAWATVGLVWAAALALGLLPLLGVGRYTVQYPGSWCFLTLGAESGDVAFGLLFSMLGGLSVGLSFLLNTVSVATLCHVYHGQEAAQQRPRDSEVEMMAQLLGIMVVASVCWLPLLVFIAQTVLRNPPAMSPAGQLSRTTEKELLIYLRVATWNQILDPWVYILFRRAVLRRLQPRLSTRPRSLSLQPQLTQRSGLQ
Briefly: Binding affinity towards TP receptor expressed in HEK293 ebna cells recombinantly expressing the corresponding human prostanoid cDNAs. The method, boiled down:
as §1

The target of another assay is Prostacyclin receptor (Homo sapiens, UniProt P43119). The assay is described as follows: Binding affinity towards IP receptor expressed in HEK293 ebna cells recombinantly expressing the corresponding human prostanoid cDNAs. The method, boiled down: as §1
Chain of Prostacyclin receptor (P43119 whole entry): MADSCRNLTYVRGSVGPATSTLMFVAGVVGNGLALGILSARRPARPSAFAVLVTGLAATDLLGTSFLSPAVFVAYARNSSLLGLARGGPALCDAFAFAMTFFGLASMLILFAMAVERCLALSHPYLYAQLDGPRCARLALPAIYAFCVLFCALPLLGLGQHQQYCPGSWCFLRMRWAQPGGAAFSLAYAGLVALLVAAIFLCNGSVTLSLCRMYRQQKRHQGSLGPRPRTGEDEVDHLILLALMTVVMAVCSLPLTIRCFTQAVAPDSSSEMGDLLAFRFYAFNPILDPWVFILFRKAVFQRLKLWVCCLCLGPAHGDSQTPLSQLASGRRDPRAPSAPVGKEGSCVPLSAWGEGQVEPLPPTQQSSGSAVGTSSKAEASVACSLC
The target in assay [6] is Prostaglandin E2 receptor EP4 subtype (Homo sapiens, UniProt P35408). Briefly: Binding affinity towards EP4 receptor expressed in HEK293 ebna cells recombinantly expressing the corresponding human prostanoid cDNAs.
Chain of Prostaglandin E2 receptor EP4 subtype (P35408 whole entry): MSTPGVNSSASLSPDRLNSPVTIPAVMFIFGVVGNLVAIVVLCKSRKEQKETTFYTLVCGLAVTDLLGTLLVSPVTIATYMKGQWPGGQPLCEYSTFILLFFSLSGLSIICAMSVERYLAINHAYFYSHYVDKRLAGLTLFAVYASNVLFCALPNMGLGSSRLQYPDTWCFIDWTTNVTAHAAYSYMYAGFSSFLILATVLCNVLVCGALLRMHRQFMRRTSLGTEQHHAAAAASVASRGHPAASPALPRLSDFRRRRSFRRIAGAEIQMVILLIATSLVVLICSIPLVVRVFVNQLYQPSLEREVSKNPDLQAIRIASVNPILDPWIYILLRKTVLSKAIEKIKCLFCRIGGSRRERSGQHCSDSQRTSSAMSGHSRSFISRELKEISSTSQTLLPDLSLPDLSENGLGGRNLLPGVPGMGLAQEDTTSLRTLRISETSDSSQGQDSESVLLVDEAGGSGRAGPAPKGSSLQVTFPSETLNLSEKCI

Structures are written as SMILES.

As usually defined, the Ki is a dissociation constant, usually derived from enzyme kinetics or from competition with a known ligand.

Chain of Prostaglandin F2-alpha receptor (P43088 whole entry): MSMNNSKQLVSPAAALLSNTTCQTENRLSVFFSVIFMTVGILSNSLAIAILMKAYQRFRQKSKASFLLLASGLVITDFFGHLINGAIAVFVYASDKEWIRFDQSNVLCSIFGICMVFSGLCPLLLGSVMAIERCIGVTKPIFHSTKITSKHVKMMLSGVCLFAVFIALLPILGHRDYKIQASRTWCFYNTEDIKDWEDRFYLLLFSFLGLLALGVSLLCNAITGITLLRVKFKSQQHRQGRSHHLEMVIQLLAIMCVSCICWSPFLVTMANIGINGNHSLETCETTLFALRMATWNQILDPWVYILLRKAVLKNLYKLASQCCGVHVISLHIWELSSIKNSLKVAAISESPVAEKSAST

`O=C(O)CCCCCCN1C(=O)CC[C@@H]1/C=C/C(O)C1CCCCC1` (some centres undefined): the Ki (in assay [1]; in assay [2]; in assay [3]; in assay [4]; in assay [5]; at Thromboxane A2 receptor) was greater than 13 µM throughout. Further, the results for the Ki (at Prostacyclin receptor; in assay [6]) were greater than 13 µM and 3500 nM, respectively.

`O=C(O)CCCCCCN1C(=O)CC[C@@H]1/C=C/C(O)C1(c2ccccc2)CC1` (some centres undefined): the inhibitory constant (Ki) in assay [1] was greater than 13 µM; in assay [2] it was 3.34 µM; in assay [3], greater than 13 µM; in assay [4] it was greater than 13 µM; in assay [5], greater than 13 µM; on Thromboxane A2 receptor, greater than 13 µM. For the same compound, the Ki on Prostacyclin receptor was greater than 13 µM; in assay [6] it was 12 nM.

Turning to `COCc1cccc(CC(O)/C=C/[C@H]2CCC(=O)N2CCCCCCC(=O)O)c1` (some centres undefined), the Ki (in assay [1]; in assay [2]; in assay [3]; in assay [4]; in assay [5]; at Thromboxane A2 receptor) was greater than 13 µM in each case. In addition, the Ki is greater than 13 µM at Prostacyclin receptor and 3.6 nM in assay [6].

Turning to `CC(O)(/C=C/[C@H]1CCC(=O)N1CCCCCCC(=O)O)Cc1ccccc1` (some centres undefined), the Ki (in assay [1]; in assay [2]; in assay [3]; in assay [4]; in assay [5]; on Thromboxane A2 receptor) was greater than 13 µM each time. The inhibition constant Ki is greater than 13 µM on Prostacyclin receptor and 2100 nM in assay [6].

Consider `CCCCCC(O)CC[C@@H]1CCC(=O)N1CCCCCCC(=O)O` (some centres undefined), for which the Ki was greater than 13 µM in assay [1]; 2.32 µM in assay [2]; greater than 13 µM in assay [3]; 3.61 µM in assay [4]; greater than 13 µM in assay [5]; greater than 13 µM at Thromboxane A2 receptor. Further, the Ki was greater than 13 µM on Prostacyclin receptor and 1110 nM in assay [6].

Regarding `CCCCCC(O)/C=C/[C@H]1CCC(=O)N1CCCCCCC(=O)O` (some centres undefined), the Ki in assay [1] was greater than 13 µM; in assay [2] it was 0.419 µM; in assay [3] it was greater than 13 µM; in assay [4], 6.68 µM; in assay [5] it was greater than 13 µM; on Thromboxane A2 receptor, greater than 13 µM. The Ki is greater than 13 µM at Prostacyclin receptor and 6 nM in assay [6].

Consider `CCCCCC(O)/C=C/[C@@H]1CCC(=O)N1CCCCCCC(=O)O` (some centres undefined), for which the inhibition constant (Ki) in assay [1] is greater than 13 µM; in assay [2], 1.22 µM; in assay [3] it was greater than 13 µM; in assay [4], greater than 13 µM; in assay [5] it was greater than 13 µM; on Thromboxane A2 receptor, greater than 13 µM. For the same compound, the Ki is greater than 13 µM at Prostacyclin receptor and 1410 nM in assay [6].

With `CCCCCC(O)CCC1CCC(=O)N1CCCCCCC(=O)O` (centres undefined), the Ki in assay [1] was greater than 13 µM; in assay [2] it was 2 µM; in assay [3], greater than 13 µM; in assay [4] it was 3 µM; in assay [5], greater than 13 µM; on Thromboxane A2 receptor it was greater than 13 µM. Also, the Ki was greater than 13 µM on Prostacyclin receptor and 35 nM in assay [6].

As for `O=C1CC[C@H](/C=C/C(O)Cc2ccccc2)N1CCCCSc1nnn[nH]1` (some centres undefined), the Ki (in assay [1]; in assay [2]; in assay [3]; in assay [4]; in assay [5]; at Thromboxane A2 receptor) was greater than 13 µM each time. Also, the Ki at Prostacyclin receptor was greater than 13 µM; in assay [6] it was 243 nM.

For the compound `O=C(O)CCCCCCN1C(=O)CC[C@@H]1/C=C/C(O)CCc1ccccc1` (some centres undefined), the Ki in assay [1] is greater than 13 µM; in assay [2], 2.01 µM; in assay [3] it was greater than 13 µM; in assay [4], greater than 13 µM; in assay [5] it was greater than 13 µM; on Thromboxane A2 receptor, greater than 13 µM. For the same compound, the results for the Ki (at Prostacyclin receptor; in assay [6]) were greater than 13 µM and 102 nM, respectively.

With `O=C1CC[C@H](/C=C/[C@@H](O)Cc2ccccc2)N1CCCCCCc1nnn[nH]1.O=C1CC[C@H](/C=C/[C@H](O)Cc2ccccc2)N1CCCCCCc1nnn[nH]1`, the inhibition constant Ki (in assay [1]; in assay [2]; in assay [3]; in assay [4]; in assay [5]; on Thromboxane A2 receptor) was greater than 13 µM throughout. Besides, the Ki at Prostacyclin receptor is greater than 13 µM; in assay [6] it was 2.5 nM.

On to `O=C(O)CCSCCCCN1C(=O)CC[C@@H]1/C=C/C(O)Cc1ccccc1` (some centres undefined), for which the Ki (in assay [1]; in assay [2]; in assay [3]; in assay [4]; in assay [5]; at Thromboxane A2 receptor) was greater than 13 µM in each case. Further, the Ki was greater than 13 µM at Prostacyclin receptor and 140 nM in assay [6].

`CC(C)(c1ccccc1)C(O)/C=C/[C@H]1CCC(=O)N1CCCCCCC(=O)O` (some centres undefined): the Ki is greater than 13 µM in assay [1]; 10.6 µM in assay [2]; greater than 13 µM in assay [3]; greater than 13 µM in assay [4]; greater than 13 µM in assay [5]; greater than 13 µM at Thromboxane A2 receptor. Moreover, the Ki was greater than 13 µM at Prostacyclin receptor and 62 nM in assay [6].

With `O=C1CC[C@H](/C=C/C(O)Cc2ccccc2)N1CCCCSCc1nn[nH]n1` (some centres undefined), the Ki (in assay [1]; in assay [2]; in assay [3]; in assay [4]; in assay [5]; at Thromboxane A2 receptor) was greater than 13 µM in each case. Moreover, the results for the Ki (at Prostacyclin receptor; in assay [6]) were greater than 13 µM and 66 nM, respectively.

With `COC(=O)CSCCCCN1C(=O)CC[C@@H]1/C=C/C(O)Cc1ccccc1` (some centres undefined), the Ki (in assay [1]; in assay [2]; in assay [3]; in assay [4]; in assay [5]; at Thromboxane A2 receptor) was greater than 13 µM in each case. Further, the values for the Ki (at Prostacyclin receptor; in assay [6]) were greater than 13 µM and 443 nM, respectively.

For the compound `O=C1CC[C@H](/C=C/[C@H](O)Cc2ccccc2)N1CCCCCCc1nnn[nH]1`, the Ki (in assay [1]; in assay [2]; in assay [3]; in assay [4]; in assay [5]; on Thromboxane A2 receptor) was greater than 13 µM throughout. Moreover, the Ki at Prostacyclin receptor was greater than 13 µM; in assay [6] it was 230 nM.

As to `O=C(O)CSCCCCN1C(=O)CC[C@@H]1/C=C/C(O)Cc1ccccc1` (some centres undefined), the Ki (in assay [1]; in assay [2]; in assay [3]; in assay [4]; in assay [5]; on Thromboxane A2 receptor) was greater than 13 µM throughout. Also, the Ki at Prostacyclin receptor was greater than 13 µM; in assay [6] it was 13 nM.

In the case of `CCCCCC(O)CC[C@H]1CCC(=O)N1CCCCCCC(=O)O` (some centres undefined), the Ki in assay [1] was greater than 13 µM; in assay [2], 0.7 µM; in assay [3] it was greater than 13 µM; in assay [4], 4.05 µM; in assay [5] it was greater than 13 µM; on Thromboxane A2 receptor it was greater than 13 µM. Also, the Ki on Prostacyclin receptor was greater than 13 µM; in assay [6], 28 nM.
